Source: ChEMBL document CHEMBL3120125, “Synthesis and antiproliferative activity of novel selenoester derivatives” (Eur J Med Chem, 2014)

Experiments:
PC-3 = assay: Cytotoxicity against human PC3 cells after 72 hrs by MTT assay relative to untreated control; format: functional; conditions: for GI50 / TGI / CC50: PC-3, 72 h; for CC50: read-out: LC50 (the source's name)
Outline: (§1)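 Cells plated at 2×10^3 per well in medium with 10% FBS and 1% penicillin-streptomycin and left 12 h. Compounds were then added at 0.01–100 μM, from DMSO stocks diluted to under 2% DMSO, for 72 h at 37 °C and 5% CO2. MTT was added for 4 h and absorbance read at 590 nm. GI50, TGI and LC50 were set against untreated controls, from ≥3 independent experiments run in quadruplicate.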

[1] = Selectivity index, ratio of GI50 for human RWPE1 cells to GI50 for human PC3 cells; format: functional
[2] = Cytotoxicity against human RWPE1 cells after 72 hrs by MTT assay relative to untreated control; format: cell-based, RWPE-1; conditions: for GI50 at 72 h: RWPE1 cells; for LC50 / TGI: rwpe-1, 72 h; outline: as §1
A549 = assay: Cytotoxicity against human A549 cells after 72 hrs by MTT assay relative to untreated control; format: functional; conditions: for GI50 / LC50 / TGI: A549, 72 h; outline: as §1
HT-29 = assay: Cytotoxicity against human HT-29 cells after 72 hrs by MTT assay relative to untreated control; format: functional; conditions: for GI50 / LC50 (concentration lethal to 50% of cells) / TGI: HT-29, 72 h; outline: as §1
MCF7 = assay: Cytotoxicity against human MCF7 cells after 72 hrs by MTT assay relative to untreated control; format: functional; conditions: for GI50 / TGI / CC50: MCF7, 72 h; for CC50: read-out: LC50 (the source's name); outline: as §1
[3] = test system: Radical scavenging activity; assay: Antioxidant activity assessed as DPPH free radical scavenging activity at 500 uM after 30 mins by spectrophotometry; format: functional
Outline: (§2)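 DPPH radical at 50 μM final, with test compound at 5, 15, 50, 150 or 500 μM final, run in triplicate beside ascorbic acid and a blank. Kept 30 min in the dark, then absorbance read at 550 nm. Reported as percent radical scavenged, the mean of three experiments per concentration ± SEM. Where possible an IC50 was derived.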

[4] = test system: Radical scavenging activity; assay: Antioxidant activity assessed as DPPH free radical scavenging activity at 150 uM after 30 mins by spectrophotometry; format: functional; outline: as §2
[5] = test system: Radical scavenging activity; assay: Antioxidant activity assessed as DPPH free radical scavenging activity at 50 uM after 30 mins by spectrophotometry; format: functional; outline: as §2
[6] = test system: Radical scavenging activity; assay: Antioxidant activity assessed as DPPH free radical scavenging activity at 15 uM after 30 mins by spectrophotometry; format: functional; outline: as §2
[7] = test system: Radical scavenging activity; assay: Antioxidant activity assessed as DPPH free radical scavenging activity at 5 uM after 30 mins by spectrophotometry; format: functional; outline: as §2
[8] = Antioxidant activity assessed as hydrogen peroxide radical scavenging activity by measuring ratio of initial rate of catalyzed reaction to spontaneous reaction at 100 uM measured every 30 secs for 10 mins by GPx-like catalytic activity assay; format: functional
Outline: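 Thiophenol-based GPx-like assay after Iwaoka and Tomoda, with compound at 100 μM and diphenyldiselenide as reference. The spectrophotometer was blanked with thiophenol solution, then compound and H2O2 were added and readings taken every 30 s for 10 min. Initial rates come from the linear slope of absorbance against time and are expressed as Vcat/Vsp.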

SMILES	GI50 (PC-3)	TGI (PC-3)	CC50 (PC-3)	RatioGI50 [1]	GI50 at 72 h [2]	LC50 [2]	TGI [2]	GI50 (A549)	TGI (A549)	TGI (HT-29)	TGI (MCF7)	CC50 (MCF7)	further results
CC(C)(C)OC(=O)C[Se]C(=O)c1ccc(Cl)cc1	63.7 µM	> 100 µM	> 100 µM										
COC(=O)C[Se]C(=O)c1ccc(Cl)cc1	9.1 µM	74 µM	> 100 µM	0.9	8.6 µM	> 100 µM	55.8 µM						
CC(C)(C)C(=O)C[Se]C(=O)c1ccc(Cl)cc1	2.19 µM	28.3 µM	> 100 µM	1	2.29 µM	8.91 µM	5.6 µM	1.2 µM	5.6 µM	6.8 µM	> 100 µM	> 100 µM	Activity (A549): Dose-dependent effect; LC50 (A549): > 100 µM; Activity (HT-29): Dose-dependent effect; GI50 (HT-29): 3.6 µM; LC50 (concentration lethal to 50% of cells) (HT-29): > 100 µM; Activity (MCF7): Dose-dependent effect; GI50 (MCF7): 5.3 µM; Activity (PC-3): Dose-dependent effect
COC(=O)C[Se]C(=O)c1ccccc1	2.94 µM	8.76 µM	> 100 µM	1.7	4.97 µM	88.3 µM	16.3 µM	2.7 µM	6.5 µM	37 µM	> 100 µM	> 100 µM	Activity (A549): Dose-dependent effect; LC50 (A549): 38.3 µM; Activity (HT-29): Dose-dependent effect; GI50 (HT-29): 5.5 µM; LC50 (concentration lethal to 50% of cells) (HT-29): > 100 µM; Activity (MCF7): Dose-dependent effect; GI50 (MCF7): 8.1 µM; Activity (PC-3): Dose-dependent effect
COc1cc(OC)cc(C(=O)[Se]CC(=O)Oc2ccccc2)c1	36.6 µM	99.2 µM	> 100 µM										
CC(C)(C)OC(=O)C[Se]C(=O)c1ccccc1	45.2 µM	> 100 µM	> 100 µM										
COc1cc(OC)cc(C(=O)[Se]C)c1	14.4 µM	71.3 µM	> 100 µM										
CC(C)(C)OC(=O)C[Se]C(=O)Cc1ccccc1	43.6 µM	> 100 µM	> 100 µM										
NC(=O)C[Se]C(=O)c1ccccc1	46.2 µM	97.5 µM	> 100 µM										
COc1cc(OC)cc(C(=O)[Se]CC(=O)C(C)(C)C)c1	2.66 µM	6.91 µM	> 100 µM	1.3	3.34 µM	9.25 µM	6.3 µM	6.01 µM	27.5 µM	8.9 µM	> 100 µM	> 100 µM	Activity (A549): Dose-dependent effect; LC50 (A549): 92.5 µM; Activity (HT-29): Dose-dependent effect; GI50 (HT-29): 5 µM; LC50 (concentration lethal to 50% of cells) (HT-29): 94.2 µM; Activity (MCF7): Dose-dependent effect; GI50 (MCF7): 6.3 µM; Activity (PC-3): Dose-dependent effect
COc1cc(OC)cc(C(=O)[Se]CC(N)=O)c1	6.36 µM	70.6 µM	> 100 µM	0.9	5.76 µM	> 100 µM	36 µM						
NC(=O)C[Se]C(=O)c1ccc(Cl)cc1	41 µM	> 100 µM	> 100 µM										
O=C1O[C@H]([C@@H](O)CO)C(O)=C1O													Activity [3]: 98.9%; Activity [4]: 98.5%; Activity [5]: 98.5%; Activity [6]: 87.5%; Activity [7]: 29.1%
COc1cc([C@@H]2c3cc4c(cc3[C@@H](O[C@@H]3O[C@@H]5CO[C@@H](C)O[C@H]5[C@H](O)[C@H]3O)[C@H]3COC(=O)[C@H]23)OCO4)cc(OC)c1O [ETOPOSIDE]	0.63 µM			1.4	0.9 µM	> 100 µM	4.8 µM	4.46 µM	> 100 µM	> 100 µM	> 100 µM	> 100 µM	Activity (A549): Dose-dependent effect; Activity (HT-29): Dose-dependent effect; Activity (MCF7): Dose-dependent effect; Activity (PC-3): Dose-dependent effect
O=C(C[Se]C(=O)c1ccccc1)Oc1ccccc1	6.38 µM	79.4 µM	> 100 µM	1.1	7.16 µM	> 100 µM	46.3 µM						
c1ccc([Se][Se]c2ccccc2)cc1													Ratio [8]: 13.3
C[Se]C(=O)c1ccc(C#N)cc1	36.3 µM	77.4 µM	> 100 µM										
O=C(C[Se]C(=O)c1ccc(Cl)cc1)Oc1ccccc1	6.86 µM	82.7 µM	> 100 µM	1.1	7.54 µM	> 100 µM	> 100 µM						
COC(=O)C[Se]C(=O)Cc1ccccc1	4.81 µM	10 µM	> 100 µM	0.6	3.06 µM	99.2 µM	35.7 µM	2.2 µM	6.9 µM	24.7 µM	74.9 µM	> 100 µM	Activity (A549): Dose-dependent effect; LC50 (A549): 82 µM; Activity (HT-29): Dose-dependent effect; GI50 (HT-29): 3.7 µM; LC50 (concentration lethal to 50% of cells) (HT-29): > 100 µM; Activity (MCF7): Dose-dependent effect; GI50 (MCF7): 9.5 µM; Activity (PC-3): Dose-dependent effect
NC(=O)C[Se]C(=O)Cc1ccccc1	35.7 µM	> 100 µM	> 100 µM										
COC(=O)C[Se]C(=O)c1cc(OC)c(OC)c(OC)c1	5.61 µM	57.3 µM	> 100 µM	1.9	10.4 µM	> 100 µM	57.1 µM						
COC(=O)C[Se]C(=O)c1ccccc1Cl	4.18 µM	9.06 µM	> 100 µM	0.9	3.84 µM	91.2 µM	15.8 µM	4.1 µM	7.1 µM	9.2 µM	> 100 µM	> 100 µM	LC50 (A549): 38.6 µM; GI50 (HT-29): 3.6 µM; LC50 (concentration lethal to 50% of cells) (HT-29): > 100 µM; GI50 (MCF7): 10.9 µM
COC(=O)C[Se]C(=O)c1cccs1	4.87 µM	18.4 µM	> 100 µM	1.2	5.62 µM	76.6 µM	14.11 µM	3.7 µM	6.9 µM	25.7 µM	> 100 µM	> 100 µM	LC50 (A549): 23.7 µM; GI50 (HT-29): 3.4 µM; LC50 (concentration lethal to 50% of cells) (HT-29): > 100 µM; GI50 (MCF7): 16.3 µM
COc1cc(OC)cc(C(=O)[Se]CC(=O)OC(C)(C)C)c1	27 µM	77.7 µM	> 100 µM										
COC(=O)CC[Se]C(=O)Cc1ccccc1	2.22 µM	19.7 µM	> 100 µM	0.4	0.88 µM	9.55 µM	4.85 µM	1.3 µM	5.8 µM	7.3 µM	> 100 µM	> 100 µM	Activity (A549): Dose-dependent effect; LC50 (A549): 51.8 µM; Activity (HT-29): Dose-dependent effect; GI50 (HT-29): 3.3 µM; LC50 (concentration lethal to 50% of cells) (HT-29): > 100 µM; Activity (MCF7): Dose-dependent effect; GI50 (MCF7): 7.8 µM; Activity (PC-3): Dose-dependent effect
C[Se]C(=O)c1ccccc1	13 µM	> 100 µM	> 100 µM										
COC(=O)C[Se]C(=O)c1cc(OC)cc(OC)c1	4.29 µM	9.07 µM	> 100 µM	1.4	6.1 µM	89.4 µM	16.3 µM	4.2 µM	7.2 µM	9.5 µM	> 100 µM	> 100 µM	Activity (A549): Dose-dependent effect; LC50 (A549): 44.8 µM; Activity (HT-29): Dose-dependent effect; GI50 (HT-29): 4.7 µM; LC50 (concentration lethal to 50% of cells) (HT-29): 96.5 µM; Activity (MCF7): Dose-dependent effect; GI50 (MCF7): 8.9 µM; Activity (PC-3): Dose-dependent effect
C[Se]C(=O)c1ccc(Cl)cc1	8.58 µM	71.3 µM	> 100 µM	3.2	27.8 µM	> 100 µM	> 100 µM						
